The text below walks through data of ChEMBL document CHEMBL1773037, “Evaluation of superior BACE1 cleavage sequences containing unnatural amino acids” (Bioorg Med Chem, 2011).

Experiment [1] addresses Beta-secretase 1 (Homo sapiens) (UniProt P56817). The experiment is described as follows: Activity of recombinant BACE assessed as retention time of C-terminal fragment by HPLC method.
For experiment [2] the target is unchanged. The experiment in a line: Activity of recombinant BACE assessed as retention time of substrate by HPLC method.
Experiment [3] shares this target. The experiment is described as follows: Activity of recombinant BACE assessed as substrate cleavage at 300 uM after 3 hrs by HPLC analysis. A digest of the protocol: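 Individually synthesized, purified substrates at 300 µM in 40 mM AcONa buffer, pH 4.5, 37 °C. rBACE1 used at 60 nM (P1, P4 substrates), 30 nM (P2, P3 substrates) or 10 nM (P1' substrates and the dodecapeptide). Aliquots taken at 0, 1 and 3 h, quenched with 7 M GuHCl, and the decrease in each substrate peak monitored by HPLC.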

Active and inactive are the calls of the source. No cut-off for these calls is given here. Non-standard residues stand in square brackets, D forms with d. Residues, ends and D or L forms follow the SMILES beside them. 2Thi = N[C@@H](Cc1cccs1)C(=O)O; Cha = N[C@@H](CC1CCCCC1)C(=O)O; Cit = NC(=O)NCCC[C@H](N)C(=O)O; Phg = N[C@H](C(=O)O)c1ccccc1; Tle = CC(C)(C)[C@H](N)C(=O)O; Nva = CCC[C@H](N)C(=O)O; Abu = CC[C@H](N)C(=O)O

Sequence of Beta-secretase 1 (Homo sapiens) (P56817 whole entry, the tested form may be a part): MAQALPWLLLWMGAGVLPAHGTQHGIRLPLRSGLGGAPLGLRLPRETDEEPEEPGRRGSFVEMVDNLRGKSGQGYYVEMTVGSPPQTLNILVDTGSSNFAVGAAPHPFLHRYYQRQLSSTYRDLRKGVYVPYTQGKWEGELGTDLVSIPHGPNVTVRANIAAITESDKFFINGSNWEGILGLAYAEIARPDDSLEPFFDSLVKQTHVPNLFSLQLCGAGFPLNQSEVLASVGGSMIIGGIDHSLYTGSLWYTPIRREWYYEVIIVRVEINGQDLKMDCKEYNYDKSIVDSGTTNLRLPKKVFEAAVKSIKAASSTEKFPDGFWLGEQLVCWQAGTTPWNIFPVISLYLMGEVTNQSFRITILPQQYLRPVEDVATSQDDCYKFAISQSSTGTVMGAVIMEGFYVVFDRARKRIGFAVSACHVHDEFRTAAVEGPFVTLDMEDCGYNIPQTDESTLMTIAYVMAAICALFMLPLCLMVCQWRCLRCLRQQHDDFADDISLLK

`CC[C@H](NC(=O)[C@H](CC(N)=O)NC(=O)[C@@H](NC(=O)[C@H](CCC(=O)O)NC(=O)[C@H](CO)NC(=O)[C@@H](N)[C@@H](C)CC)C(C)C)C(=O)N[C@@H](CC(=O)O)C(=O)N[C@@H](C)C(=O)N[C@@H](CCC(=O)O)C(=O)N[C@@H](Cc1ccccc1)C(=O)N[C@@H](CCCNC(=N)N)C(=O)N[C@@H](Cc1cnc[nH]1)C(N)=O` (H-ISEVN[Abu]DAEFRH-NH2): the retention time in experiment [1] came out at 0.217 h; in experiment [2] it was 0.409 h. Besides, the result in experiment [3] was Active.

For the compound `CC[C@H](C)[C@H](N)C(=O)N[C@@H](CO)C(=O)N[C@@H](CCC(=O)O)C(=O)N[C@H](C(=O)N[C@@H](CC(N)=O)C(=O)N[C@@H](CC1CCCCC1)C(=O)N[C@@H](CC(=O)O)C(=O)N[C@@H](C)C(=O)N[C@@H](CCC(=O)O)C(=O)N[C@@H](Cc1ccccc1)C(=O)N[C@@H](CCCNC(=N)N)C(=O)N[C@@H](Cc1cnc[nH]1)C(N)=O)C(C)C` (H-ISEVN[Cha]DAEFRH-NH2), the results for the retention time in experiment [1] and in experiment [2] were 0.217 h and 0.573 h, respectively.

For `CC[C@H](C)[C@H](N)C(=O)N[C@@H](CO)C(=O)N[C@@H](CCC(=O)O)C(=O)N[C@H](C(=O)N[C@@H](CC(N)=O)C(=O)N[C@H](C(=O)N[C@@H](CC(=O)O)C(=O)N[C@@H](C)C(=O)N[C@@H](CCC(=O)O)C(=O)N[C@@H](Cc1ccccc1)C(=O)N[C@@H](CCCNC(=N)N)C(=O)N[C@@H](Cc1cnc[nH]1)C(N)=O)C(C)(C)C)C(C)C` (H-ISEVN[Tle]DAEFRH-NH2), the figures for the retention time in experiment [1] and in experiment [2] were 0.217 h and 0.479 h, respectively.

With `CC[C@H](C)[C@H](N)C(=O)N[C@@H](CO)C(=O)N[C@@H](CCC(=O)O)C(=O)N[C@H](C(=O)N[C@@H](Cc1cccs1)C(=O)N[C@@H](CC(C)C)C(=O)N[C@@H](CC(=O)O)C(=O)N[C@@H](C)C(=O)N[C@@H](CCC(=O)O)C(=O)N[C@@H](Cc1ccccc1)C(=O)N[C@@H](CCCNC(=N)N)C(=O)N[C@@H](Cc1cnc[nH]1)C(N)=O)C(C)C` (H-ISEV[2Thi]LDAEFRH-NH2), in experiment [2], the retention time came out at 0.551 h. Further, the result in experiment [3] was Active.

With `CCC[C@H](NC(=O)[C@@H](NC(=O)[C@H](CCC(=O)O)NC(=O)[C@H](CO)NC(=O)[C@@H](N)[C@@H](C)CC)C(C)C)C(=O)N[C@@H](CC(C)C)C(=O)N[C@@H](CC(=O)O)C(=O)N[C@@H](C)C(=O)N[C@@H](CCC(=O)O)C(=O)N[C@@H](Cc1ccccc1)C(=O)N[C@@H](CCCNC(=N)N)C(=O)N[C@@H](Cc1cnc[nH]1)C(N)=O` (H-ISEV[Nva]LDAEFRH-NH2), the retention time in experiment [2] was 0.521 h. Besides, the outcome in experiment [3] was Active.

In the case of `CCC[C@H](NC(=O)[C@H](CCC(=O)O)NC(=O)[C@H](CO)NC(=O)[C@@H](N)[C@@H](C)CC)C(=O)N[C@@H](CC(N)=O)C(=O)N[C@@H](CC(C)C)C(=O)N[C@@H](CC(=O)O)C(=O)N[C@@H](C)C(=O)N[C@@H](CCC(=O)O)C(=O)N[C@@H](Cc1ccccc1)C(=O)N[C@@H](CCCNC(=N)N)C(=O)N[C@@H](Cc1cnc[nH]1)C(N)=O` (H-ISE[Nva]NLDAEFRH-NH2), in experiment [2], the retention time was 0.496 h. For the same compound, in experiment [3], the result was Active.

Turning to `CC[C@H](C)[C@H](N)C(=O)N[C@@H](CO)C(=O)N[C@@H](CCCNC(N)=O)C(=O)N[C@H](C(=O)N[C@@H](CC(N)=O)C(=O)N[C@@H](CC(C)C)C(=O)N[C@@H](CC(=O)O)C(=O)N[C@@H](C)C(=O)N[C@@H](CCC(=O)O)C(=O)N[C@@H](Cc1ccccc1)C(=O)N[C@@H](CCCNC(=N)N)C(=O)N[C@@H](Cc1cnc[nH]1)C(N)=O)C(C)C` (H-IS[Cit]VNLDAEFRH-NH2), the retention time in experiment [2] was determined as 0.474 h. For the same compound, the outcome in experiment [3] was Active.

Consider `CC[C@H](C)[C@H](N)C(=O)N[C@@H](CO)C(=O)N[C@H](C(=O)N[C@H](C(=O)N[C@@H](CC(N)=O)C(=O)N[C@@H](CC(C)C)C(=O)N[C@@H](CC(=O)O)C(=O)N[C@@H](C)C(=O)N[C@@H](CCC(=O)O)C(=O)N[C@@H](Cc1ccccc1)C(=O)N[C@@H](CCCNC(=N)N)C(=O)N[C@@H](Cc1cnc[nH]1)C(N)=O)C(C)C)c1ccccc1` (H-IS[Phg]VNLDAEFRH-NH2), for which the retention time in experiment [2] worked out at 0.582 h. Besides, the result in experiment [3] was Active.
